Test system: MS2 coat protein
Assay: apparent Kd, MS2 coat protein; higher = weaker binding; RNA-MaP array; FMN 200 µM where present
Method in brief: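 Stalled E. coli RNA polymerase transcribed the designs on Illumina sequencing-chip clusters. SNAP-549-labelled MS2 coat protein was titrated from 0.7 or 1.5 nM, doubling to 3 µM, without and then with constant ligand, in 100 mM Tris-HCl pH 7.5, 80 mM KCl, 4 mM MgCl2, BSA, DTT, yeast tRNA and Tween-20. Per-cluster binding curves were fitted to green signal normalised to red-channel RNA signal and control-cluster median Fmax. The apparent Kd is the median of the filtered fits.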

[1] = designed as: ON switch for flavin mononucleotide, no ligand
[2] = ligand present: flavin mononucleotide, designed as: ON switch for flavin mononucleotide
[3] = designed as: OFF switch for flavin mononucleotide, no ligand
[4] = ligand present: flavin mononucleotide, designed as: OFF switch for flavin mononucleotide

Row | Sequence | apparent Kd [1] | apparent Kd [2] | apparent Kd [3] | apparent Kd [4]
1 | AGGGUACAUGAGGAUCACCCAUGUGGGUCGGUCGCAGGAUAUGCCCGUGGGCGCUGGCGGGCAGAAGGGUGCCGAA | 313 nM | 45 nM |  | 
2 | AGUAAGAUGCAGAAGGUGCCAGCGAGAGCUGCACAUGAGGAUCACCCAUGUUGUCGGUGACGACGCAAGGAUAUGCAUCUUACA | 24.5 nM | 6.87 nM |  | 
3 | UCGGCGCGAGGAUAUACGUUUGCGCGUUUUCGUUUUCGCGUACAUGAGGAUCACCCAUGUAGAAGGCGCGCCGC |  |  | 16.6 nM | 32.1 nM
4 | ACAUACAUGACAUGACAUGAGGAUCACCCAUGUCCAUGUUACAAGGAUAUGUACAUGAAACAUGUACAGAAGGUGUAUUGGACU |  |  | 13.1 nM | 18 nM
5 | CGGGAUCCGAAGGGCGAAAGCCCACAUGAGGAUCACCCAUGUAGAAGGCGGGCCGCAACGCGGCCCGAGGAUAUACAGGAUCCA |  |  | 17.9 nM | 37 nM
6 | AACCGCGACCGGCCUGGCACGUCGAGAAGGGUACGUGACUUGCUUUACAUGAGGAUCACCCAUGUACAGGAUAUCGAAUAGCCG |  |  | 8.4 nM | 11 nM
7 | UGUUGUAUUACAGGAUAUCUAGUAUUUUUACUUAGAGAAGGGUAUUCACAUGAGGAUCACCCAUGUAUAUACGAGGAAGUUGUG | 28.8 nM | 29.8 nM |  | 
8 | AGGGCAACAGGAUAUCAUACAAUCUACAUGAGGAUCACCCAUGUGCCUCUUUUCAUACUGUGAGAAGGGUUGUCGG |  |  | 64.8 nM | 63.8 nM
9 | GGCUCAUUUACAUUAAUGUGCUGACAGGAUAUCCACGGCGGUUCCUACAUGAGGAUCACCCAUGUGGAGAAGGGUCGCUAAUGG |  |  | 12.4 nM | 18.9 nM
10 | UUUUAGCUAGGAUAUACAUUUUUUUUAUUAUCCUCAUUAUUACAUGAGGAUCACCCAUGUAGAAGGAGCAUUUU |  |  | 237 nM | 313 nM
11 | CGCAUCUCCUCAAUUCCUUCACAUGAGGAUCACCCAUGUAGGGAGGAUAUGCAAGCCUAUUGGCGGCAGAAGGCCCUGCAAUGG |  |  | 72.9 nM | 67.4 nM
12 | UGCUACGUUUCGUAGCAGUGUCAUCGAGAAGGCCCUGACAUGAGGAUCACCCAUGUUGUUACAUGGGAGGAUAUCGAUGAUACU | 12.4 nM | 5.09 nM |  | 
13 | CCCGGGCCUGUGAGGAUAUCGGGCCCGAAAGGGCCCGAGAAGGCACAUGAGGAUCACCCAUGUAAGGGUUUGGG |  |  | 27.4 nM | 19.7 nM
14 | UUCAAAUUCGUAGGAUAUGUAUAAAUUAUCUACAUGAGGAUCACCCAUGUUUUCAUUUUAAAUUGACAGAAGGACGUAAUCUUA | 16.4 nM | 7.87 nM |  | 
15 | UUUUAGUGAGGAUAUGUGGCUUCGAUCGUGAGAUCGAGGCUACAGAAGGCACAUGAGGAUCACCCAUGUUCCUU |  |  | 14.5 nM | 46.8 nM
16 | CCACGUCCCAUUAACAUGAGGAUCACCCAUGUCAAAAGACAUGAGGAUAUGCAUCCUAAUUGGAUGCAGAAGGCAUGGACGUGG | 814 nM | 87.1 nM |  | 
17 | CUUCAUUGUUGAGGAUAUAAUUAUAGGAUGUAGUUAGAAGGCGAACAUGAGGAUCACCCAUGUCAGGCAUGGAGACCCUUGACC |  |  | 519 nM | 624 nM
18 | UAAUUACAUGAGGAUCACCCAUGUGAGGAUAUGUCCAUAUUCGGCAAAUCGGAUAUGGACAGAAGGCACACCGG |  |  | 56.3 nM | 141 nM
19 | CCAUCAGCGAACGAUACGAUUGGACAUGAGGAUCACCCAUGUAGAAGGACAGGAGAAUAACGGCUGUAGGAUAUACAUUUAGUG |  |  | 58.4 nM | 40.6 nM
20 | UACCUGAGGCAAAGCCUUAGGUAUACAUGAGGAUCACCCAUGUAGGAUAUGGUAGGCUUUGCUUACCAGAAGGACAUGUUAAUU |  |  | 19.8 nM | 63.8 nM
21 | UGUUGUAUUACAGGAUAUCUAUUAUAUUUAUUUAGAGAAGGGUAUUCACAUGAGGAUCACCCAUGUAUAUACGAGGAAGUUGUG | 49.6 nM | 55.1 nM |  | 

Row | Sequence | apparent Kd [1] | apparent Kd [2] | apparent Kd [3] | apparent Kd [4]
22 | UGAAAUCAUGUAGGAUAUGCAUGGCGAAGCUACGCAGAAGGACAUGAGGAUCACCCAUGUUCGAGGGUCUGAGUACAGAUCCAA |  |  | 25.2 nM | 162 nM
23 | GUAGCCGACCAGAAGGGUGACAUGAGGAUCACCCAUGUAGAUGUGUUCCCGCUUGGGAGCCGUCCACAGGAUAUGGUUGGUUAU | 54.1 nM | 38.3 nM |  | 
24 | ACCUCACAUGAGGAUCACCCAUGUUAGGAUAUCUCGGCGCCCUGCAGGCAGUGGCACCAGAGAAGGAACGUGCA |  |  | 22.5 nM | 25.3 nM
25 | UUUUAACAUGAGGAUCACCCAUGUGAGGAUAUCGAAAUUUAUAUUUAUAUUAAUUAUACGAGAAGGCACAUUUU |  |  | 79.2 nM | 104 nM
26 | CCAGAUUUCACAGGAUAUAUUGAUGACAUGAGGAUCACCCAUGUACCGGCAGUAGAAGGGUGAACGCUCGUGACCACGUGCGUG | 253 nM | 134 nM |  | 
27 | GGAACGCUUGACAUGAGGAUCACCCAUGUUAGAUUGUUAUGUCAGGAUAUAGUCUAGAAACUAGACUAGAAGGGAUAUGUUUCU | 428 nM | 87.7 nM |  | 
28 | GCUGCAUAGGCAGGAUAUGCAAUAAUUCGAAUAAAAUUUAACGAAUUAACAUGAGGAUCACCCAUGUAGAAGGGCCUGUGCAGU |  |  | 5.49 nM | 4.69 nM
29 | AUGAGGUCAGGAUAUGCAUGGCGGGACUUGCGUCGUGGCGUGGAGAAGGGACAUGAGGAUCACCCAUGUGGAGG |  |  | 108 nM | 88.3 nM
30 | UUAUUAUAUGUAGGAUAUGCAUAUUGUUGUUAUGCAGAAGGACAUGAGGAUCACCCAUGUAUAUUAUUGUUAUAUAUUAUAUAU |  |  | 23.4 nM | 36.7 nM
31 | AAUAACAGAGGAUAUACUAUUUUAUGUGUUUGUUGUUUUAAACAUGAGGAUCACCCAUGUAGAAGGCUGAGUAA |  |  | 24.3 nM | 30.4 nM
32 | GGCAAUAACGAGGAUAUCGUAUCGGAAACGAUACGAGAAGGUGUAACAUGAGGAUCACCCAUGUUCCUCAAGCC |  |  | 37.9 nM | 37.2 nM
33 | GCCCGGGCUAACAUGAGGAUCACCCAUGUGUUAUACUUAAUAUAGGAUAUGUUUAUACUUUUUGGGCAGAAGGAUGGCCCGGGC | 68.2 nM | 61.7 nM |  | 
34 | AUACUCAUGUAAGGAUAUGCAGCCGUUUCGGCUGCAGAAGGUACUAUAAUACAUGAGGAUCACCCAUGUCCCUCGCAUUGCGAG | 657 nM | 85.9 nM |  | 
35 | GGGCCCGGAGGAUAUACAUGAGGAUCACCCAUGUAGGGUUUGGGUAUUCCCGGGCCCUGUAGAAGGCCGGGCCC |  |  | 17.1 nM | 22.5 nM
36 | UGCGGUAGAGGAUAUACAUUGAAUUUGAUUCAUGUAAAACUACAUGAGGAUCACCCAUGUAGAAGGCUAUCGCU |  |  | 17.4 nM | 36.1 nM
37 | GUUUCACAUGAGGAUCACCCAUGUGAGGAUAUGGUUUCGCUGGCCGUAGCCAGUGGAACCAGAAGGCGCGUGAU |  |  | 60.7 nM | 71.1 nM
38 | AAACGCGUAGGAUAUACAUGAGGAUCACCCAUGUAUUGGGCUGUUGAUCUUCCUAAGGGUAGAAGGACGGGCAC |  |  | 68.1 nM | 119 nM
39 | AUGUUAGGAGGAUAUCGAUUUCAGGACAUGAGGAUCACCCAUGUACUAAAAGUCGUGGUUCGAGAAGGCCUAACUU |  |  | 17.5 nM | 23.5 nM
40 | AAUUUAAUACAUGAGGAUCACCCAUGUAAAUUAAUUAAGAUCAAGGAUAUCAGCUCGAAUAGAGCUGAGAAGGUGAUCACAUGU | 351 nM | 86.5 nM |  | 
41 | ACCACGUUAGCGAUAUGAUCGAGAGAUCAUGUCGCUAUAUUUAGAAGGACAUGAGGAUCACCCAUGUAGGAUAUGGGUCGUGGA | 36.3 nM | 9.03 nM |  | 
42 | UUUUUUUUAGUAAGGAUAUGAUGCAGGAAACUGCGUCAGAAGGUACAUGAGGAUCACCCAUGUUAAUUUUGUUU |  |  | 18.8 nM | 20.4 nM

Source: the EternaBench riboswitch data
